MT stabilizer = microtubule stabilization, imaging screen; HeLa tubulin immunostaining HCS, 24 h; share of cells brighter than vehicle mean+2SD; % tubulin-high responders, % at 10 µM; 0.83% of 200,000 active; AID 2205;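 active = plate Z-score above 3 for both tubulin-high and condensed-nucleus cell shares, with cell loss under 80%, at 10 µM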;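 also: anti alpha tubulin signal scored within the nucleus-defined area of each cell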
Autophagy mod = autophagy modulation, high-content screen. MEF GFP-LC3 puncta imaging; test concentration mostly 10 µM. calls only at 10 µM (by protocol). 0.98% of 190,000 active. AID 463193;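 active = percentage of spot-positive cells more than 3 SD above its plate mean, without a fluorescence outlier flag or 80% toxicity; inconclusive = no clear call, values can overlap the other calls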;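 also: spot-positive cell cutoff set from DMSO-treated cells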
Tb hexokinase = T. brucei hexokinase 1 inhibition; 0.11% of 220,000 active; recombinant TbHK1, G6PDH-coupled NADH A340; inhibition, % at 10 µM; AID 1430;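 active = inhibition of 50% or more in the single-dose primary screen; inactive = inhibition below 50%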
bCat nuc transl = alters nuclear translocation of beta-catenin in HeLa cells. immunofluorescence imaging. nuclear translocation activity, % at 5 µM. 0.3% of 190,000 active. AID 1665;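 active = nuclear translocation activity above 50% at 5 µM, with a well cell count of 50 or more; inconclusive = wells under 50 cells across six images, flagged as toxic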;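 also: per-cell ratio of nuclear to cytoplasmic median beta-catenin stain intensity; plate controls were DMSO negative control for no effect and GSK-3 inhibitor IX positive control for full effect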
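Technique: fluorescence imaging of beta-catenin antibody stain plus DAPI / Material: human HeLa cell line / Incubation: compound treatment 24 h, 37°C, 5% CO2 / Read-out basis: % activation of per-cell nuclear versus cytoplasmic median beta-catenin signal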
Ins promoter up = MIN6 insulin promoter up-regulation | 0.3% of 190,000 active | MIN6 insulin promoter-GFP reporter, high-content imaging; hits give high values | z-score at 5 µM | AID 1625;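 active = z-score above 3 at 5 µM with at least 500 cells counted in the well; inconclusive = wells under 500 cells, flagged as cytotoxic or low count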
The depositor's hits bear a star; i = inactive; ? = inconclusive; nt = no result shown; + = active, no number. A selection: hits, their analogues and other compounds. The true share with any hit is near 1.9%.

SMILES	MT stabilizer	Autophagy mod	Tb hexokinase	bCat nuc transl	Ins promoter up
COc1cccc(/C=N\n2c(C)nnc2C)c1OC	4	i	-7	-2	-0.17
COc1ccc(C(=O)NCc2ccc3c(c2)CCO3)cc1	nt	nt	-2	0	nt
COc1ccc(-c2nc(NC(=O)C3CC(=O)N(c4ccc5c(c4)OCCO5)C3)sc2C)cc1 (configuration not stated)	11*	i	-4	nt	0.25
CN(C)CCNc1ncnc2c1sc1nc(-c3ccccc3)c3c(c12)CCCC3	nt	nt	19	0	1.4
Cc1ccc(-c2cc(-c3ccc4c(c3)OCO4)c(C#N)c(N)n2)o1	59*	i	-5	2	-0.65
CC(=O)[C@@]1(O)C(C)CC2C3C=C(C)C4=Cc5c(cnn5-c5ccccc5)C[C@]4(C)C3C(O)C[C@@]21C (some centres not stated)	nt	nt	-32	-5	-4.2
Nc1[nH]n2c(=O)c3c(nc2c1N=Nc1ccc(Cl)cc1)CCCC3	21*	i	0	4	-0.05
COc1cccc2sc(Nc3nnc(-c4cccs4)o3)nc12	2	+	-24	2	-0.26
Clc1ccc(/C=N/Nc2nnc(Cl)c3ccccc23)cc1	1	+	-6	nt	nt
CCCN(CCC)CCCNC(=S)Nc1ccc2nc(N3CCN(CC)CC3)cc(C)c2c1	4	i	-3	2	-0.16
COC(=O)CC1C(=O)NCCN1Cc1cn(-c2ccc(C)cc2)nc1-c1cccc(C)c1 (configuration not stated)	4	i	-5	1	nt
COc1ccccc1Nc1nc(N)nc(CN2CC(C)CC(C)C2)n1 (configuration not stated)	3	i	11	0	-0.74
CCOc1ccc(/C=C2\C(=O)c3ccccc3OC2c2ccccc2)cc1 (configuration not stated)	36*	i	-13	nt	nt
CCOc1ccc2c(c1)sc(N)[n+]2Cc1cc(C)cc2cccnc12	14*	i	10	152*	-1.3
CCCCn1c(O)c(/C=C/C=C/C=Nc2ccccc2)sc1=S	5	i	13	nt	4.7*
C(=C\c1ccccc1)/C=N/Nc1nc2ccccc2[nH]1	13*	i	-41	21	-1.1
CCc1nc(N2CCN(Cc3ccc4c(c3)OCO4)CC2)c2oc3ccccc3c2n1	48*	i	0	116*	-0.38
COC(=O)Nc1nc(-c2ccccc2)c(C(=O)c2ccccc2)s1	12	i	-13	162*	0.02
COc1ccc(C2=Nn3c(nnc3-c3ccc(OC)cc3)SC2)cc1	29*	i	-7	nt	nt
COc1cccc(CNC(=S)Nc2cc(OC)ccc2OC)c1	2	i	4	-6	1
Cn1c(N)c(C(=O)COC(=O)CCc2nc3ccccc3s2)c(=O)n(C)c1=O	6	i	-4	-4	0.02
COc1ccc(/C=N/NC(=O)CCSc2nc3ccccc3s2)cc1OC	2	i	-13	2	-1.3
COc1ccc(O)c(C(=O)c2cnc3nc4ccccc4n3c2)c1	28*	i	-22	76*	-0.07
CCOC(=O)Cn1cc(C#N)c2cccc(CC)c21	5	i	-1	-2	-0.34
O=C(N/N=C/c1cc(Cl)cc([N+](=O)[O-])c1O)NC12CC3CC(CC(C3)C1)C2	5	i	8	0	nt
SMILES	MT stabilizer	Autophagy mod	Tb hexokinase	bCat nuc transl	Ins promoter up
COc1ccccc1NC(=O)Nc1ccc2c(c1)nc(C)n2C	2	i	2	0	nt
CCCn1nnc(NC(=O)c2cccc(OCC)c2)n1	2	+	2	nt	0.33
O=C(NNC(=O)C1CCN(Cc2ccc(F)cc2Cl)CC1)Nc1ccc([N+](=O)[O-])cc1	2	i	-16	0	0.81
COc1ccccc1-n1cnc2cc(NCc3cccs3)ccc21	18*	i	39	162*	-1.4
CCC(C(=O)OCn1nnc2ccccc2c1=O)c1ccccc1 (configuration not stated)	2	i	1	0	0.15
O=C(COC(=O)c1cc(S(=O)(=O)N2CCCCC2)ccc1N1CCOCC1)NCCc1ccc(F)cc1	4	i	-15	-1	0.55
CCSC(=O)NC1CCCCC1	nt	nt	-2	0	-0.28
Cc1ccnc(NC(=O)c2ccccc2NC(=O)C(C)(C)C)c1	44*	i	3	-1	-0.18
COc1cc(NC(=O)c2cc(-c3cccs3)on2)cc(OC)c1OC	54*	i	-3	2	2

Assay outcomes (PubChem BioAssay)
